{"source": "ChEMBL document CHEMBL1131295", "about": "“Design of peptidomimetics that inhibit the association of phosphatidylinositol 3-kinase with platelet-derived growth factor-beta receptor and possess cellular activity” (J Med Chem, 1998)", "note": "Where a SMILES comes first, the peptide text is derived from it. [ ]: non-standard residue; d: D form. F2Pmp = N[C@@H](Cc1ccc(C(F)(F)P(=O)(O)O)cc1)C(=O)O; Pmp = N[C@@H](Cc1ccc(CP(=O)(O)O)cc1)C(=O)O; pY = N[C@@H](Cc1ccc(OP(=O)(O)O)cc1)C(=O)O; Nle = CCCC[C@H](N)C(=O)O"}
{"test_system": "not listed separately", "assay": "Binding affinity against p85 C-terminal SH2 domain to platelet-derived growth factor receptor beta using [35S]GST as radioligand", "details": "not given", "how_it_was_run": "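Recombinant [35S]-labelled GST-p85 C-terminal SH2 fusion (E. coli, IPTG 1 mM, trans-35S label) binding to bead-bound Sf9-expressed PDGF-β receptor tyrosine kinase domain, prephosphorylated with 1 mM ATP, 10 mM MnCl2, 5 mM MgCl2.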", "units": {"IC50": "nM"}}
{"smiles": "CCCCN(CCCC)C(=O)[C@@H](C)NC(=O)[C@@H](NC(=O)[C@H](Cc1ccc(OP(=O)(O)O)cc1)NC(C)=O)C(C)C", "IC50": 478}
{"smiles": "CCCCCN(CCCCC)C(=O)[C@H](C)NC(=O)[C@@H](NC(=O)[C@H](Cc1ccc(C(F)(F)P(=O)(O)O)cc1)NC(C)=O)C(C)C", "IC50": 372}
{"smiles": "CC(=O)N[C@@H](Cc1ccc(OP(=O)(O)O)cc1)C(=O)N[C@H](C(=O)N[C@H](C)C(=O)NCCC1CCCCC1)C(C)C", "IC50": 19000}
{"smiles": "CC(=O)N[C@@H](Cc1ccc(OP(=O)(O)O)cc1)C(=O)N[C@H](C(=O)N[C@@H](C)C(=O)NCCC1CCCCC1)C(C)C", "IC50": "> 100000"}
{"smiles": "CCCCN(CC(N)=O)C(=O)[C@@H](C)NC(=O)[C@@H](NC(=O)[C@H](Cc1ccc(OP(=O)(O)O)cc1)NC(C)=O)C(C)C", "IC50": 2500}
{"smiles": "CCCCCNC(=O)[C@H](C)NC(=O)[C@@H](NC(=O)[C@H](Cc1ccc(OP(=O)(O)O)cc1)NC(C)=O)C(C)C", "IC50": 16100}
{"smiles": "CCCCCCCCN(CCCCCCCC)C(=O)[C@H](C)NC(=O)[C@@H](NC(=O)[C@H](Cc1ccc(OP(=O)(O)O)cc1)NC(C)=O)C(C)C", "IC50": 3470}
{"smiles": "CCCCCCN(CCCCCC)C(=O)[C@@H](C)NC(=O)[C@@H](NC(=O)[C@H](Cc1ccc(OP(=O)(O)O)cc1)NC(C)=O)C(C)C", "IC50": 76}
{"smiles": "CCCCCN(CCCCC)C(=O)[C@@H](C)NC(=O)[C@@H](NC(=O)[C@H](Cc1ccc(OP(=O)(O)O)cc1)NC(C)=O)C(C)C", "IC50": 220}
{"smiles": "CCCCN(CCCC)C(=O)[C@H](C)NC(=O)[C@@H](NC(=O)[C@H](Cc1ccc(OP(=O)(O)O)cc1)NC(C)=O)C(C)C", "IC50": 5700}
{"smiles": "CCCCCCN(CCCCCC)C(=O)[C@H](C)NC(=O)[C@@H](NC(=O)[C@H](Cc1ccc(C(F)(F)P(=O)(O)O)cc1)NC(C)=O)C(C)C", "IC50": 446}
{"smiles": "CC(=O)N[C@@H](Cc1ccc(OP(=O)(O)O)cc1)C(=O)N[C@H](C(=O)N[C@@H](C)C(=O)NCCc1ccccc1)C(C)C", "IC50": "> 100000"}
{"smiles": "CCCCCN(CCCCC)C(=O)[C@H](C)NC(=O)[C@@H](NC(=O)[C@H](Cc1ccc(OP(=O)(O)O)cc1)NC(C)=O)C(C)C", "IC50": 3320}
{"smiles": "CCCCCCN(CCCCCC)C(=O)[C@H](C)NC(=O)[C@@H](NC(=O)[C@H](Cc1ccc(OP(=O)(O)O)cc1)NC(C)=O)C(C)C", "IC50": 2500}
{"smiles": "CC(=O)N[C@@H](Cc1ccc(OP(=O)(O)O)cc1)C(=O)N[C@H](C(=O)N[C@H](C)C(=O)NCCc1ccccc1)C(C)C", "IC50": 37600}
{"smiles": "CSCC[C@H](NC(=O)[C@@H]1CCCN1C(=O)[C@@H](NC(=O)[C@H](Cc1ccc(C(F)(F)P(=O)(O)O)cc1)NC(C)=O)C(C)C)C(N)=O", "note": "(Ac-[F2Pmp]VPM-NH2)", "IC50": 1450}
{"smiles": "CSCC[C@H](NC(=O)[C@@H]1CCCN1C(=O)[C@@H](NC(=O)[C@H](Cc1ccc(OP(=O)(O)O)cc1)NC(C)=O)C(C)C)C(N)=O", "note": "(Ac-[pY]VPM-NH2)", "IC50": 264}
{"smiles": "CSCC[C@H](NC(=O)[C@@H]1CCCN1C(=O)[C@@H](NC(=O)[C@H](Cc1ccc(OP(=O)(O)O)cc1)NC(C)=O)C(C)C)C(=O)N[C@@H](CC(C)C)C(N)=O", "note": "(Ac-[pY]VPML-NH2)", "IC50": 160}
{"smiles": "CSCC[C@H](NC(=O)[C@@H]1CCCN1C(=O)[C@@H](NC(=O)[C@H](Cc1ccc(OP(=O)(O)O)cc1)NC(C)=O)C(C)C)C(=O)N[C@@H](CC(C)C)C(=O)O", "note": "(Ac-[pY]VPML-OH)", "IC50": 180}
{"smiles": "CSCC[C@H](NC(=O)[C@@H]1CCCN1C(=O)[C@@H](NC(=O)[C@@H](N)Cc1ccc(C(F)(F)P(=O)(O)O)cc1)C(C)C)C(=O)N[C@@H](CC(C)C)C(=O)O", "note": "(H-[F2Pmp]VPML-OH)", "IC50": 945}
{"smiles": "CSCC[C@H](NC(=O)[C@@H]1CCCN1C(=O)[C@@H](NC(=O)[C@@H](N)Cc1ccc(CP(=O)(O)O)cc1)C(C)C)C(=O)N[C@@H](CC(C)C)C(=O)O", "note": "(H-[Pmp]VPML-OH)", "IC50": 8700}
{"smiles": "CSCC[C@H](NC(=O)[C@H](CC(=O)O)NC(=O)[C@H](CCSC)NC(=O)[C@@H](N)Cc1ccc(OP(=O)(O)O)cc1)C(=O)N[C@@H](CO)C(=O)O", "note": "(H-[pY]MDMS-OH)", "IC50": 520}
{"smiles": "CSCC[C@H](NC(=O)[C@@H]1CCCN1C(=O)[C@@H](NC(=O)[C@@H](N)Cc1ccc(OP(=O)(O)O)cc1)C(C)C)C(N)=O", "note": "(H-[pY]VPM-NH2)", "IC50": 485}
{"smiles": "CSCC[C@H](NC(=O)[C@@H]1CCCN1C(=O)[C@@H](NC(=O)[C@@H](N)Cc1ccc(OP(=O)(O)O)cc1)C(C)C)C(=O)O", "note": "(H-[pY]VPM-OH)", "IC50": 6850}
{"smiles": "CSCC[C@H](NC(=O)[C@@H]1CCCN1C(=O)[C@@H](NC(=O)[C@@H](N)Cc1ccc(OP(=O)(O)O)cc1)C(C)C)C(=O)N[C@@H](CC(C)C)C(N)=O", "note": "(H-[pY]VPML-NH2)", "IC50": 400}
{"smiles": "CSCC[C@H](NC(=O)[C@@H]1CCCN1C(=O)[C@@H](NC(=O)[C@@H](N)Cc1ccc(OP(=O)(O)O)cc1)C(C)C)C(=O)N[C@@H](CC(C)C)C(=O)O", "note": "(H-[pY]VPML-OH)", "IC50": 445}
{"smiles": "CCCC[C@H](NC(=O)[C@@H]1CCCN1C(=O)[C@@H](NC(=O)[C@@H](N)Cc1ccc(OP(=O)(O)O)cc1)C(C)C)C(=O)N[C@@H](CC(C)C)C(=O)O", "note": "(H-[pY]VP[Nle]L-OH)", "IC50": 1360}
{"smiles": "CCCCCNC(=O)C(C)NC(=O)[C@@H](NC(=O)[C@H](Cc1ccc(OP(=O)(O)O)cc1)NC(C)=O)C(C)C", "note": "(single isomer, unassigned)", "IC50": 4560}
{"target": "Proto-oncogene tyrosine-protein kinase Src (Homo sapiens, UniProt P12931)", "sequence (P12931 2-536 limits assumed)": "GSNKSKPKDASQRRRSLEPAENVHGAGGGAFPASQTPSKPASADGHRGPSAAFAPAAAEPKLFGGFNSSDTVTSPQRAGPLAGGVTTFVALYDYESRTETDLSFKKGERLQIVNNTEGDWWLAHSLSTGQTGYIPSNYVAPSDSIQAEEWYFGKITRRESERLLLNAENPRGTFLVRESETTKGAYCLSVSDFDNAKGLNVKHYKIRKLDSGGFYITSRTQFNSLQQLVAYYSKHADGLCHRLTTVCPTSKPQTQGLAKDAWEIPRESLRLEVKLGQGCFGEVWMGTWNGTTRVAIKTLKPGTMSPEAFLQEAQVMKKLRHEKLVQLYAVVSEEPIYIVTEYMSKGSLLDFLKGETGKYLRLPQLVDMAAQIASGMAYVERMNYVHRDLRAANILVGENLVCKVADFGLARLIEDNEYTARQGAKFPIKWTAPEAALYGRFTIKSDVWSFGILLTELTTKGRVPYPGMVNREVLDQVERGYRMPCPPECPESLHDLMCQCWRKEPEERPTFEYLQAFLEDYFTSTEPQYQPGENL", "assay": "Affinity for SH2 domain of src in Sf9 insect cells", "details": "not given", "units": {"IC50": "nM"}}
{"smiles": "CSCC[C@H](NC(=O)[C@@H]1CCCN1C(=O)[C@@H](NC(=O)[C@H](Cc1ccc(OP(=O)(O)O)cc1)NC(C)=O)C(C)C)C(=O)N[C@@H](CC(C)C)C(=O)O", "note": "(Ac-[pY]VPML-OH)", "IC50": 5900}
{"smiles": "CSCC[C@H](NC(=O)[C@@H]1CCCN1C(=O)[C@@H](NC(=O)[C@@H](N)Cc1ccc(OP(=O)(O)O)cc1)C(C)C)C(=O)N[C@@H](CC(C)C)C(=O)O", "note": "(H-[pY]VPML-OH)", "IC50": 12700}
{"smiles": "CCCC[C@H](NC(=O)[C@@H]1CCCN1C(=O)[C@@H](NC(=O)[C@@H](N)Cc1ccc(OP(=O)(O)O)cc1)C(C)C)C(=O)N[C@@H](CC(C)C)C(=O)O", "note": "(H-[pY]VP[Nle]L-OH)", "IC50": "> 10000"}
{"target": "Tyrosine-protein kinase ABL1 (Homo sapiens) (UniProt P00519)", "sequence (P00519 whole entry, the tested form may be a part)": "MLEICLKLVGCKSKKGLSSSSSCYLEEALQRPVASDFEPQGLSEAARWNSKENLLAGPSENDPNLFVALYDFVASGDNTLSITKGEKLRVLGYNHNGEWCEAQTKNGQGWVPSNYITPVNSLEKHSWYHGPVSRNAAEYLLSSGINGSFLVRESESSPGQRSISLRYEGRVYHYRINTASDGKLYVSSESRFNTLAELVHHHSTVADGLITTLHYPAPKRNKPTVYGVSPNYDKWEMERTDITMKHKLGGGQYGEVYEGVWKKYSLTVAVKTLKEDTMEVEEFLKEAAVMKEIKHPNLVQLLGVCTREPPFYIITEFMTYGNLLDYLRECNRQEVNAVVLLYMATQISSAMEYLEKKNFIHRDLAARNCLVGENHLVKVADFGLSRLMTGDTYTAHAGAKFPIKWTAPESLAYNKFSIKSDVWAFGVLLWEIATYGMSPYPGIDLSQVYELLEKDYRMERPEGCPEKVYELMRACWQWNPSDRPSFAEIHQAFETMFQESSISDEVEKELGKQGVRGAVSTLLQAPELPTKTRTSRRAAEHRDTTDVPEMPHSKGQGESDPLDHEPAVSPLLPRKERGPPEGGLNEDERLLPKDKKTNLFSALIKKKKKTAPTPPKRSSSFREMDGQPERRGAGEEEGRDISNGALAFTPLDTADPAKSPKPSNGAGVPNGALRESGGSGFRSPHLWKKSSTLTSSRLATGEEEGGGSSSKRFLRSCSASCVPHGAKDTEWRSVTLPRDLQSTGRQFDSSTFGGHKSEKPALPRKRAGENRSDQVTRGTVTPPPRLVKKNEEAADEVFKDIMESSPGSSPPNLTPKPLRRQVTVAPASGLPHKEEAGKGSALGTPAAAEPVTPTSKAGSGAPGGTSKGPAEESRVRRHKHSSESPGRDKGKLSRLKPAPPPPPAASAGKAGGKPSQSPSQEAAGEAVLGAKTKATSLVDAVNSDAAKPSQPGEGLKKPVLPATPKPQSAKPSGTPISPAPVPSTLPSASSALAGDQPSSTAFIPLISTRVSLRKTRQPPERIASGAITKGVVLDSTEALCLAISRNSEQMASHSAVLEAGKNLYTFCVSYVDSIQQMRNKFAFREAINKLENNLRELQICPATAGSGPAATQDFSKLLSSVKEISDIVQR", "assay": "Affinity for SH2 domain of abl expressed in Sf9 insect cells", "details": "concentration not given here", "units": {"inhibition": "%"}}
{"smiles": "CSCC[C@H](NC(=O)[C@@H]1CCCN1C(=O)[C@@H](NC(=O)[C@@H](N)Cc1ccc(OP(=O)(O)O)cc1)C(C)C)C(=O)N[C@@H](CC(C)C)C(=O)O", "note": "(H-[pY]VPML-OH)", "inhibition": 60}
